In ChEMBL document CHEMBL1130325, “Novel non-nucleoside inhibitors of human immunodeficiency virus type 1 reverse transcriptase. 6. 2-Indol-3-yl- and 2-azaindol-3-yl-dipyridodiazepinones” (J Med Chem, 1997):

Assays:
[1] = target: Human immunodeficiency virus type 1 reverse transcriptase (Human immunodeficiency virus 1, UniProt Q72547, Y181C); test: Inhibitory concentration against HIV-1 mutant Y181C reverse transcriptase
Procedure, shortened: (§1)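 HIV-1 RT is at 0.63 nM in 50 mM Tris pH 7.8 with 4 mM DTT, 60 mM NaCl, 2 mM MgCl2, 0.02% Chaps, 4.8 μg/mL poly(rC)/oligo(dG) and 0.45 μM [3H]dGTP. Incubation is 30 min at room temperature in triplicate wells; [3H] incorporation is read after acid precipitation, minus EDTA background.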

[2] = tested on: Human immunodeficiency virus type 1 reverse transcriptase (Human immunodeficiency virus 1), Q72547 [Y181C]; test: Inhibition against HIV-1 mutant Y181C reverse transcriptase at 1 mM
[3] = target: Human immunodeficiency virus type 1 reverse transcriptase (Human immunodeficiency virus 1, UniProt Q72547); test: Inhibitory concentration against HIV-1 wild type reverse transcriptase; procedure, shortened: as §1
[4] = tested on: Human immunodeficiency virus type 1 reverse transcriptase (Human immunodeficiency virus 1), Q72547 [[…]]; test: Inhibition against HIV-1 mutant Y188L reverse transcriptase at 1 mM
[5] = target: Human immunodeficiency virus type 1 reverse transcriptase (Human immunodeficiency virus 1) (UniProt Q72547); test: Inhibition against HIV-1 wild type reverse transcriptase […]
[6] = target: Human immunodeficiency virus type 1 reverse transcriptase (Human immunodeficiency virus 1, UniProt Q72547, V106A); test: Inhibition against HIV-1 mutant V106A reverse transcriptase […]
[7] = target: Human immunodeficiency virus type 1 reverse transcriptase (Human immunodeficiency virus 1, UniProt Q72547, Y188L); test: Inhibitory concentration against HIV-1 mutant Y188L reverse transcriptase; procedure, shortened: as §1
[8] = target: Human immunodeficiency virus type 1 reverse transcriptase (Human immunodeficiency virus 1, UniProt Q72547, G190A); test: Inhibition against HIV-1 mutant G190A reverse transcriptase […]
[9] = target: Human immunodeficiency virus type 1 reverse transcriptase (Human immunodeficiency virus 1, UniProt Q72547, K103N); test: Inhibition against HIV-1 mutant K103N reverse transcriptase […]
[10] = target: Human immunodeficiency virus type 1 reverse transcriptase (Human immunodeficiency virus 1, UniProt Q72547, P236L); test: Inhibition against HIV-1 mutant P236L reverse transcriptase […]

| Compound | IC50 [1] [nM] | inhibition [2] [%] | IC50 [3] [nM] | inhibition [4] [%] | inhibition [5] [%] | IC50 [6] [nM] | IC50 [7] [nM] | IC50 [8] [nM] | IC50 [9] [nM] | IC50 [10] [nM] |
| --- | --- | --- | --- | --- | --- | --- | --- | --- | --- | --- |
| CCN1c2ncccc2C(=O)N(C)c2ccc(-c3c[nH]c4ccncc34)nc21 | 222 | 66 | 130 | 3 | 87 | – | – | – | – | – |
| CCN1c2ncccc2C(=O)N(C)c2ccc(-c3cc[nH]c3)nc21 | 50 | 91 | 33 | 78 | 95 | 1000 | 100 | 320 | – | – |
| CCN1c2ncccc2C(=O)N(C)c2ccc(-c3c[nH]c4ccccc34)nc21 | 28 | 93 | 28 | 72 | 96 | 49 | 90 | 12 | 97 | 79 |
| CCN1c2ncccc2C(=O)N(C)c2ccc(-c3c[nH]c4ccc(F)cc34)nc21 | 555 | 59 | 706 | 17 | 63 | – | – | – | – | – |
| CCN1c2ncccc2C(=O)N(C)c2ccc(-c3c[nH]c4ccc(OC)cc34)nc21 | 230 | 45 | 200 | 58 | 61 | 3090 | 730 | 600 | 935 | 404 |
| CCN1c2ncccc2C(=O)N(C)c2ccc(-c3c[nH]c4cnccc34)nc21 | 98 | 81 | 44 | 64 | 94 | 228 | 384 | 19 | 32 | < 1 |
| CCN1c2ncccc2C(=O)N(C)c2ccc(-c3c[nH]c4ncccc34)nc21 | 200 | 70 | 210 | 39 | 76 | – | 1300 | – | – | – |
| CCN1c2ncccc2C(=O)N(C)c2ccc(-c3c[nH]c4cccnc34)nc21 | – | 18 | – | 37 | 21 | – | – | – | – | – |
